CSN inh = blocks human CSN-mediated cullin deneddylation; Q92905; Purified CSN, SCF-Nedd8-OG deneddylation, fluorescence polarization; inhibition, % at 12.5 µM; hit rate 0.38% among 360,000;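 active = pattern-corrected inhibition above about 35%, with an unprinted fluorescence ratio check between 0.5 and 1.5, limit read from the data, passing the limit was not always enough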
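Schedule: reaction 90 min, room temperature / Assay system: HEK293T-derived human Csn5 enzyme / Input: Csn5 at 0.24 nM final / Measure: inhibition of Csn5 cleavage, % / Control set: substrate-only high control, full reaction low control / Technique: fluorescence polarization of the substrate / Buffer or medium: Tris/NaCl/DTT buffer, pH 7.5 / Reagent: SCFSkp2-Nedd8OG substrate at 10 nM final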
Myeloid diff MLP = compounds promoting myeloid differentiation; ER-HoxA9 myeloid progenitors, lysozyme-GFP differentiation, flow cytometry; calls only at 10 µM; hit rate 1% among 360,000; AID 624256;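 active = normalized GFP-positive differentiation at or above the plate's own cutoff, the solvent-only control mean plus 3 SD; inconclusive = no clear call, values can overlap the other calls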;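 note: cells exposed to compound for four days before flow analysis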
TPT1 inh = inhibitors of Candida albicans tRNA 2'-phosphotransferase TPT1. inhibition, % at 5 µM. hit rate 0.81% among 300,000. recombinant caTPT1, FP RNA substrate dephosphorylation;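 active = inhibition above the mean of all tested compounds plus 3 SD, set per screening campaign, cut at about 24% in these data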
HNF4A DNA FP = change in binding of human HNF4 alpha to DNA | activity change, % at 10 µM | AID 1224865 | hit rate 0.3% among 360,000 | HNF4a-FITC DNA binding, fluorescence polarization, 1 h; in the data active = activity change above about 30%, passing the limit was not always enough
Target sequence (P41235 whole entry, looked up): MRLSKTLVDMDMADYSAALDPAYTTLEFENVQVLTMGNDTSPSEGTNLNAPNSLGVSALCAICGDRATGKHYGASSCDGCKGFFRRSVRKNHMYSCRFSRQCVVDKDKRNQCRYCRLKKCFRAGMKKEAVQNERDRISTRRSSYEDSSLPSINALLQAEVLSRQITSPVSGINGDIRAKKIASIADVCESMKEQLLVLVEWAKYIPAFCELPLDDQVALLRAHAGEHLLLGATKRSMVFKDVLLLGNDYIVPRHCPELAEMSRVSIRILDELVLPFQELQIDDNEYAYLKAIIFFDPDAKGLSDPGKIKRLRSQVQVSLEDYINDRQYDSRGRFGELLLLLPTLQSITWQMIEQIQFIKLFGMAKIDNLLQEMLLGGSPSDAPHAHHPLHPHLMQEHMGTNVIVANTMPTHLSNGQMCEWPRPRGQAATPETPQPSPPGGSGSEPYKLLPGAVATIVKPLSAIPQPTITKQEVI
Rpn11 block = Rpn11 (human) deubiquitinase inhibition; inhibition, % at 20 µM; hit rate 0.59% among 360,000; AID 588493; human 26S proteasome, Ub4-pepOG fluorescence polarization; 20S core pre-blocked with epoxomicin;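 active = inhibition at 20 µM, scaled to each plate's controls, above about 33%, limit read from the data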
Of the large screens only hits and unclear results are named; the others gave an inactive call. An excerpt weighted towards active compounds, which were near 2.3% of everything screened.

CCCN(CC(=O)Nc1ccc(F)c(F)c1F)C(=O)Cn1c(=O)cnc2ccccc21	Myeloid diff MLP active
Cc1ccc(S(=O)(=O)Nc2ccc3c4c(cccc24)CC3)c(C)c1	Myeloid diff MLP active
Cc1sc2ncnc(N3CCC(C(=O)NNC(=O)COc4ccc(Cl)cc4)CC3)c2c1C	none (no result: TPT1 inh)
COc1ccc(S(=O)(=O)N[C@H](C(=O)N2CC[C@@]3(O)CCCC[C@H]3C2)c2ccccc2)cc1	none
O=C(COc1ccc2c(-c3ccccc3)cc(=O)oc2c1)Nc1ccc(CCO)cc1	CSN inh 65.9
COC(=O)/C=C1\SC(=Nc2ccc(Cl)c(Cl)c2)NC1=O	none
COc1ccccc1N1C(C)=CC(=C(C#N)c2nc3ccccc3s2)C=C1C	Myeloid diff MLP active
c1ccc2sc(NC3=NCN(C4CCCCC4)CN3)nc2c1	none
COC(=O)C1=C(C)N(Cc2ccccc2)C(=NCc2cccc(C(F)(F)F)c2)N[C@H]1c1cccc(C(F)(F)F)c1	Myeloid diff MLP inconclusive (no result: TPT1 inh)
Cc1ccc(NC(=O)c2nnn(CC(=O)Nc3ccccc3)c2N)cc1C	Myeloid diff MLP active
COc1cc(Cl)c(NC2=CC(=O)C(=O)c3ccccc32)c(OC)c1	Myeloid diff MLP active (no result: TPT1 inh)
O=C(Cc1ccccc1F)NCC1(N2CCOCC2)CCCCC1	none
Cc1ccc(S(=O)(=O)N2[C@@H](c3cccc(Cl)c3)C(C(=O)OC(C)(C)C)=CC[C@H]2c2ccc(C(C)C)cc2)cc1	none (no result: TPT1 inh)
CCOC(=O)Cc1c(-c2cccc(Br)c2)nc2c3ccccc3ccn12	none (no result: TPT1 inh, Rpn11 block)
CN(C)S(=O)(=O)c1cccc(NC(=O)COC(=O)c2ccc3ccccc3n2)c1	none (no result: TPT1 inh)
CCOc1ccc(/C=C2\SC(=S)N(Nc3ccccc3)C2=O)cc1OC	none
O=C1NC(=Nc2ccccc2)S/C1=C/c1cccs1	HNF4A DNA FP 63.8
COc1ccc2sc(/C=C/c3ccccc3O)[n+](C)c2c1	HNF4A DNA FP 51 (not shown: TPT1 inh, Rpn11 block)
CCCNC(=O)C1(C)CCCN(C(=O)CN2C(=O)c3ccccc3C2=O)C1 (stereo unspecified)	none (no result: TPT1 inh)
CC(C)C[C@H]1CNC(=S)N1C[C@H]1CCCN1C[C@H](Cc1ccccc1)N1C[C@H](Cc2ccc(O)cc2)N(CC2CCCCC2)C1=S	Myeloid diff MLP active (no result: TPT1 inh)
CCN1/C(=C/C=C2/SC(=Nc3cccc4ncccc34)N(C)C2=O)Sc2ccccc21	CSN inh 50, Myeloid diff MLP active (not shown: TPT1 inh, Rpn11 block)
CCOC(=O)c1c(NC(=O)Cn2c(C)nc3ccccc32)sc2c1CCC2	none
N#Cc1ccc(S(=O)(=O)N2CCC(C(=O)Nc3cccc(C(=O)NC4CC4)c3)CC2)cc1	none (no result: TPT1 inh)
COc1ccc(OC)c(NC(=O)c2nc(S(=O)(=O)Cc3ccccc3)ncc2Cl)c1	Myeloid diff MLP inconclusive
CC1(C(=O)NCc2ccccc2)CN(S(C)(=O)=O)CC(=O)N1CCCn1ccnc1 (stereo unspecified)	none (no result: TPT1 inh, Rpn11 block)
Cc1ccc(C)c(C(Nc2ccccc2)c2ccc3ccc(C)nc3c2O)c1 (stereo unspecified)	none (no result: TPT1 inh, Rpn11 block)
CCOc1ccc(S(=O)(=O)Nc2ccc(C(=O)NCC(c3ccco3)N3CCCCC3)cc2)cc1 (stereo unspecified)	none
C=CCOc1ccccc1CN(C(=O)CCl)c1ccc2c(c1)OCO2	Myeloid diff MLP active
CC(=O)N1CC[n+]2c(-c3ccc(Cl)cc3Cl)csc21	none
CCCCn1c(NC(=O)c2ccc(F)cc2)c(C#N)c2nc3ccccc3nc21	TPT1 inh 80.5 (no result: CSN inh, Myeloid diff MLP, HNF4A DNA FP, Rpn11 block)
N#CC(=Cc1ccccn1)c1nc(-c2ccc(Cl)cc2)cs1	Myeloid diff MLP active (not shown: TPT1 inh, Rpn11 block)
C=CCN(CC=C)c1nc2ccccc2nc1C(C#N)C(=O)OC(C)C (stereo unspecified)	Myeloid diff MLP active
O=C(NCc1ccccc1)C(C1CC1)n1c(CSCCOc2ccccc2)nc2ccccc21 (stereo unspecified)	none (no result: TPT1 inh, Rpn11 block)
O=C(NCCc1ccccc1)c1cccc2c1C(=O)c1ccc(N3CCOCC3)cc1S2(=O)=O	none (no result: TPT1 inh)
COC(=O)c1ccccc1NC(=O)[C@@H]1CCC(=O)N1C1OC(=O)c2c1ccc(OC)c2OC (stereo partly specified)	Myeloid diff MLP active
COc1cc(-c2cc(-c3ccccc3)nc(SCC(=O)Nc3nccs3)c2C#N)cc(OC)c1OC	Myeloid diff MLP active
CCCCCCc1cc2cc(C(=O)NCc3ccccc3)c(=N)oc2cc1O	CSN inh 54 (not shown: Rpn11 block)
CSCC[C@H](NC(=O)Cc1ccc(Cl)cc1)C(=O)N1CCC2(CC1)NCCc1[nH]cnc12	Myeloid diff MLP active
Cc1nn(-c2ccc(Cl)cc2)c(Cl)c1/C=N/NC(=O)c1ccc(NS(=O)(=O)c2cccs2)cc1	none
COc1ccc(C=C2C(=O)c3ccccc3C2=O)cc1O	none
N#C/C(=C\c1ccccc1C(=O)O)c1nc2ccccc2[nH]1	none
COc1ccc(C(=O)Nc2ccc(Cl)c(S(=O)(=O)Nc3ccccc3OC)c2)cc1	none
Cn1cnnc1SCCNS(=O)(=O)c1cccc([N+](=O)[O-])c1	none
COc1ccc(C2=CC3=C(Br)C(=O)C(C)(OC(=O)c4ccco4)C(=O)C3=CO2)cc1 (stereo unspecified)	Myeloid diff MLP active
CCCN1CCC(=O)N([C@H](CSc2ccc(Br)cc2)Cc2ccccc2)CC1	Myeloid diff MLP active
CCc1ccc(C2=NN(S(C)(=O)=O)C(c3cccs3)C2)cc1 (stereo unspecified)	Myeloid diff MLP active, HNF4A DNA FP 91.6
O=[N+]([O-])c1cccc(/C=N\N2CCN(Cc3ccccc3Cl)CC2)c1	HNF4A DNA FP 42
O=C(O)C1CCCN1S(=O)(=O)c1ccccc1 (stereo unspecified)	Myeloid diff MLP active
CCOc1ccccc1C(=O)Nc1ccc(-n2nncc2C(C)(C)C)cc1	HNF4A DNA FP 70.2
Cc1cc(N2CCOCC2)nc2ccc(NC(=O)CCC(=O)N3CCC(C)CC3)cc12	none
COC(=O)Cn1nc(-c2ccc(C)cc2)c2ccccc2c1=O	none
CCc1ccc2c(c1)C1(SC(NC(C)=O)=NN1C(C)=O)C(=O)N2CC (stereo unspecified)	CSN inh 55.6
Cn1nc(C(=O)Nc2cccc(S(N)(=O)=O)c2)c2ccccc2c1=O	none
C=CCN1C(=O)S/C(=C/c2ccc(Sc3nc4ccccc4[nH]3)o2)C1=O	none
COc1ccc(-c2sc3cc4c(cc3c2C#Cc2cncn2C)OCO4)cc1	none (no result: Myeloid diff MLP, TPT1 inh)

Screening results as filed in PubChem BioAssay.
